Assay outcomes deposited in PubChem BioAssay by The Scripps Research Institute Molecular Screening Center.
A selection: hits, their analogues and other compounds. The true share with any hit is near 3.6%.
VIM-2 inhibitor – blocks Pseudomonas aeruginosa VIM-2 metallo-beta-lactamase; inhibition, % at 5.6 µM; purified VIM-2, nitrocefin hydrolysis, epi-absorbance fluorescence; 290,000 tested, 0.89% active;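 active means inhibition above the mean of all tested compounds plus 3 SD, cutoff set per screening run, cut at about 7.5% in these data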;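 further: red hydrolysis product quenches plate fluorescence so inhibitors raise well fluorescence; 0% = enzyme with DMSO and 100% = DMSO without enzyme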
pPAFAH inh – inhibitors of human plasma PAF acetylhydrolase (pPAFAH). Q13093. recombinant pPAFAH, FP-rhodamine probe fluorescence polarization. inhibition, % at 3.39 µM. 330,000 tested, 1.5% active. AID 463082;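 active means inhibition above the mean inhibition across the screen plus 3 SD, cut at about 25% in these data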;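 further: inhibitors block binding of the rhodamine activity-based probe so polarization drops; 0% = enzyme with DMSO and 100% = wells lacking pPAFAH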
PAFAH1B3 FP inh – inhibitors of human PAFAH1B3; Q15102; recombinant PAFAH1B3, FP-rhodamine probe, fluorescence polarization; inhibition, % at 3.39 µM; 340,000 tested, 0.28% active; AID 492972;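 active means inhibition above the screen-wide average of all tested compounds plus 3 SD, cut at about 25% in these data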;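 further: 0% = enzyme with DMSO only and 100% = wells lacking PAFAH1B3 protein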
Target sequence (Q15102 whole entry, looked up): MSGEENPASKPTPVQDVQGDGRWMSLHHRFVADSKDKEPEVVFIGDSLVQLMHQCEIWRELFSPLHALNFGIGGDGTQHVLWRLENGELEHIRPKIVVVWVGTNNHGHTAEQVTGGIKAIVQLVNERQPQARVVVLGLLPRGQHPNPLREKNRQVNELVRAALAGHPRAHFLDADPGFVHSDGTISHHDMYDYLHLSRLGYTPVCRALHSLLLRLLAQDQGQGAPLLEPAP
PAFAH2 inh – PAFAH2 (human) inhibition; recombinant PAFAH2, FP-rhodamine activity probe, fluorescence polarization; inhibition, % at 3.39 µM; 340,000 tested, 0.99% active; AID 492956;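 active means inhibition above the mean over all tested compounds plus 3 SD, cut at about 30% in these data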;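 further: inhibitors block probe labeling of enzyme so polarization drops; 0% = enzyme with DMSO and 100% = wells lacking PAFAH2 protein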
PAFAH1B2 FP inh – blocks human PAF acetylhydrolase 1b catalytic subunit 2; recombinant PAFAH1B2, FP-rhodamine activity probe, fluorescence polarization; inhibition, % at 3.39 µM; 340,000 tested, 1.2% active;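 active means inhibition above the mean of all tested compounds plus 3 SD, cut at about 24% in these data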;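 further: 0% = enzyme with DMSO and 100% = wells lacking PAFAH1B2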
Target sequence (P68402 whole entry, looked up): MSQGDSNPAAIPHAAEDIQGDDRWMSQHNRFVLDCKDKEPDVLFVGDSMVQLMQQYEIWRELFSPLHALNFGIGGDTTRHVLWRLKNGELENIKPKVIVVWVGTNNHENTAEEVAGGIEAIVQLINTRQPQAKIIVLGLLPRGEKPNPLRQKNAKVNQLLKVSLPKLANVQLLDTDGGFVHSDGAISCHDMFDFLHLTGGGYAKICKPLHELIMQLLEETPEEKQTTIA
IMP-1 inhibitor – inhibitors of Pseudomonas aeruginosa IMP-1 metallo-beta-lactamase; inhibition, % at 5.6 µM; purified IMP-1, nitrocefin hydrolysis, epi-absorbance fluorescence; 290,000 tested, 0.45% active; AID 1556;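 active means inhibition above the mean plus 3 SD of all compounds in the same screening run, cut at about 4.5% in these data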;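 further: 0% = IMP-1 with DMSO and 100% = DMSO wells lacking enzyme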
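System: purified IMP-1 / Input: IMP-1 dispensed at 0.2 nM / Medium: 50 mM HEPES pH 7.1, 50 µM ZnSO4, 0.05% Brij 35 / Timing: 15 min enzyme–compound preincubation, then 25 min nitrocefin reaction, 25 °C / Technique: plate fluorescence quenching by hydrolysis product, ex 480/em 530 nm / Repeats: singlicate testing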
pPAFAH confirm – pPAFAH (human) inhibition, confirmed; recombinant pPAFAH, FP-Rh probe fluorescence polarization; inhibition, % at 3.39 µM; 2,300 tested, 72% active; shares compounds with pPAFAH inh;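 active means mean inhibition of the triplicate above the hit cutoff set for the earlier primary screen, cut at about 25% in these data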;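 further: 0% = enzyme with DMSO and 100% = wells lacking pPAFAH enzyme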
Active calls of the source: *; . = no result shown.

SMILES	VIM-2 inhibitor	pPAFAH inh	PAFAH1B3 FP inh	PAFAH2 inh	PAFAH1B2 FP inh	IMP-1 inhibitor	pPAFAH confirm
O=C(CCCN1C(=O)/C(=C/c2ccco2)SC1=S)Nc1cccc(C(=O)O)c1	0	50*	5	11	7	4	5
O=C(N/N=C/c1cc(Cl)c(O)c(Cl)c1)c1cc2c(ccc3ccccc32)o1	-4	61*	21	45*	36*	-6	70*
COc1ccc(N2CCN(C(=O)c3ccc(CS(=O)Cc4ccc(Cl)cc4)o3)CC2)cc1 (configuration not stated)	-5	36*	-1	1	3	-2	28*
Cc1ccc(-n2c(CCC(=O)O)ccc2-c2cccs2)cc1	-3	51*	3	7	7	-3	13
O=C(c1ccccc1)c1ccc(N2CCOCC2)cc1	.	.	16	-7	3	.	.
Cc1ccc(-c2noc(CSc3nnc(CCc4ccccc4)n3-c3ccccc3)n2)cc1	-2	8	0	-8	6	-4	.
O=C(NCCCl)NNC(=O)c1cc2ccccc2cc1O	-3	3	10	4	2	-2	.
COc1ccc2cc(C3=CC(=O)CCC3)ccc2c1	.	.	-2	-5	-1	.	.
Cc1csc(N/N=C/c2ccc(O)c([N+](=O)[O-])c2)n1	-4	40*	26*	26	12	-4	11
Cc1cc(SCC(=O)N/N=C/c2ccc(O)c(O)c2O)c(C)cc1Br	-6	57*	13	2	-6	0	75*
O=C(c1cc(-c2ccco2)nc2ccccc12)N1CCN(Cc2ccccc2)CC1	.	11	2	2	3	.	.
Cc1cc(=O)[nH]c(N/N=C/C2=C(N3CCOCC3)C(=C\c3ccc(Cl)cc3)/CC2)n1	-2	54*	7	8	-1	-3	47*
COc1ccc(-n2ncc3c(=O)n(CC(=O)NC(C)C)cnc32)cc1	-4	36*	-1	4	5	-3	2
CCc1cc(C(=O)N/N=C/c2ccc(OC)cc2)c2ccccc2n1	-3	3	6	-2	8	-2	.
O=C(Nc1ccc(Br)c2ccccc12)c1ccc2ccccc2c1O	2	36*	22	48*	18	0	52*
O=C(COC(=O)C12CC3CC(CC(O)(C3)C1)C2)NC(=O)NCc1ccco1	-2	3	1	-1	-1	-1	.
O=[N+]([O-])c1cc(-c2ccc(/C=N/c3nc4ccccn4c3-c3ccco3)o2)ccc1Cl	-1	35*	13	19	7	-2	14
S=c1nc2[nH]c3ccccc3c2n[nH]1	.	.	-1	4	2	.	.
O=C(Cc1cccc(NC(=O)C2CCCN(C(=O)C3CC3)C2)c1)Nc1ccc(C(=O)N2CCOCC2)cc1 (configuration not stated)	.	.	2	4	5	.	.
Cc1ccccc1/C=C/c1cc[n+](C)cc1	0	6	6	-1	2	-2	.
CC(=O)c1ccc(N2CCN(S(=O)(=O)c3cc4c(cc3C)NC(=O)CO4)CC2)cc1	1	-1	-3	6	-1	2	.
O=[N+]([O-])c1c(NCCCO)cc(SCc2ccco2)c2nonc12	-1	59*	9	1	6	-2	-2
COc1cc(SC)ccc1C(=O)NNC(=O)c1cc(C)oc1C	.	4	9	10	3	.	.
CN(CC(=O)Nc1ccc(N2CCOCC2)cc1)CC(=O)Nc1ccc(N2CCOCC2)cc1	-1	42*	0	4	4	-1	35*
CCOC(=O)C1=C(O)/C(=C/c2ccc(-c3ccccc3C(=O)O)o2)SC1=Nc1ccc(C)cc1	.	.	12	13	7	.	.
CCOc1ccc(/C=C(/NC(=O)c2ccc(Cl)cc2)C(=O)O)cc1OCC	-1	0	3	-5	4	-1	.
